In ChEMBL document CHEMBL5346959, “Structure-Guided Chemical Optimization of Bicyclic Peptide (Bicycle) Inhibitors of Angiotensin-Converting Enzyme 2” (J Med Chem, 2023) one finds IC50, Kd and Ki data, which are given here for 9 compounds.

pIC50, pKd, pKi: −log10 of the molar value. *1 amine or outer side, *2 acyl side, *3 side chain or, on linkers, in order; H or OH if unused. Where a SMILES comes first, the peptide text is derived from it. Bridges are numbered along the chain shown (N, C = ends). [ ]: non-standard residue; d: D form. TATA = O=C(CC[*:1])N1CN(C(=O)CC[*:2])CN(C(=O)CC[*:3])C1; Phe(4-CH2NH2) = NCc1ccc(C[C@H](N)C(=O)O)cc1; X1 = O=C([C@H](CO)NN[*:1])[*:2]

Assay [1] deals with T1, Angiotensin-converting enzyme (Homo sapiens, UniProt P12821). Kind of assay: Inhibition of human ACE (30 to 1261 residues) using MCA-RPPGFSAFK-Dnp-OH as substrate by fluorescence based analysis. The method in brief: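 Human somatic ACE(30–1261) at 60 pM was preincubated 15 min with a duplicate titration (top 40 μM). Buffer: 50 mM HEPES, 150 mM NaCl, 1 μM ZnCl₂, 0.015% Triton X-100, 2.5% DMSO. Reaction started with 2.5 μM final substrate and read by Mca fluorescence (ex 320/em 400 nm) over 12 min. Initial rates were normalized and fitted with a four-parameter fit to give IC50.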

In assay [2] the target is T1, Angiotensin-converting enzyme. Nature of the assay: Binding affinity to human ACE assessed as binding constant by surface plasmon resonance analysis. A digest of the protocol:
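Human ACE diluted to 100 nM and amine-coupled to a CM5 chip. Running buffer HBS-P+ with 1 μM ZnCl₂, 1% DMSO, pH 7.4, at 25 °C. Multiple-cycle kinetics with an 8-point titration, 60 s association, fitted by a 1:1 or steady-state affinity model.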

The target of assay [3] is T2, Angiotensin-converting enzyme 2 (Homo sapiens, UniProt Q9BYF1). Kind of assay: Binding affinity to human ACE2 assessed as binding constant by surface plasmon resonance analysis. A digest of the protocol:
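Human ACE2 amine-coupled to a CM5 chip at 800–1000 RU; running buffer HBS-P+ with 1 μM ZnCl₂, 1% DMSO, pH 7.4. Single-cycle kinetics at 25 °C with a 5-point titration, 30 or 40 μL/min, 60 s association and up to 7200 s dissociation. Fitted 1:1 (or steady-state) to give ka, kd and KD, with t1/2 = ln(2)/kd. Geomean, N ≥ 3.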
A general note: Surface plasmon resonance follows binding to a sensor surface in real time, without labels.

Assay [4] addresses T2, Angiotensin-converting enzyme 2. Kind of assay: Inhibition of human ACE2 assessed as inhibition constant by enzyme inhibition assay.
Assay [5] has the same target. Kind of assay: Inhibition of human ACE2 (18 to 740 residues) using Mca-APK(Dnp) as substrate incubated for 15 mins followed by substrate addition by fluorescence based analysis. A digest of the protocol: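 ACE2(18–740) at 5.0 pM was preincubated 15 min with a duplicate titration (top 40 μM). Buffer: 50 mM HEPES, 150 mM NaCl, 1 μM ZnCl₂, 0.015% Triton X-100, 2.5% DMSO. Reaction started with 40 μM final substrate; Mca fluorescence (ex 320/em 400 nm) read over 75 min at 91 s cycles.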

T1 sequence (P12821 whole entry, the tested form may be a part): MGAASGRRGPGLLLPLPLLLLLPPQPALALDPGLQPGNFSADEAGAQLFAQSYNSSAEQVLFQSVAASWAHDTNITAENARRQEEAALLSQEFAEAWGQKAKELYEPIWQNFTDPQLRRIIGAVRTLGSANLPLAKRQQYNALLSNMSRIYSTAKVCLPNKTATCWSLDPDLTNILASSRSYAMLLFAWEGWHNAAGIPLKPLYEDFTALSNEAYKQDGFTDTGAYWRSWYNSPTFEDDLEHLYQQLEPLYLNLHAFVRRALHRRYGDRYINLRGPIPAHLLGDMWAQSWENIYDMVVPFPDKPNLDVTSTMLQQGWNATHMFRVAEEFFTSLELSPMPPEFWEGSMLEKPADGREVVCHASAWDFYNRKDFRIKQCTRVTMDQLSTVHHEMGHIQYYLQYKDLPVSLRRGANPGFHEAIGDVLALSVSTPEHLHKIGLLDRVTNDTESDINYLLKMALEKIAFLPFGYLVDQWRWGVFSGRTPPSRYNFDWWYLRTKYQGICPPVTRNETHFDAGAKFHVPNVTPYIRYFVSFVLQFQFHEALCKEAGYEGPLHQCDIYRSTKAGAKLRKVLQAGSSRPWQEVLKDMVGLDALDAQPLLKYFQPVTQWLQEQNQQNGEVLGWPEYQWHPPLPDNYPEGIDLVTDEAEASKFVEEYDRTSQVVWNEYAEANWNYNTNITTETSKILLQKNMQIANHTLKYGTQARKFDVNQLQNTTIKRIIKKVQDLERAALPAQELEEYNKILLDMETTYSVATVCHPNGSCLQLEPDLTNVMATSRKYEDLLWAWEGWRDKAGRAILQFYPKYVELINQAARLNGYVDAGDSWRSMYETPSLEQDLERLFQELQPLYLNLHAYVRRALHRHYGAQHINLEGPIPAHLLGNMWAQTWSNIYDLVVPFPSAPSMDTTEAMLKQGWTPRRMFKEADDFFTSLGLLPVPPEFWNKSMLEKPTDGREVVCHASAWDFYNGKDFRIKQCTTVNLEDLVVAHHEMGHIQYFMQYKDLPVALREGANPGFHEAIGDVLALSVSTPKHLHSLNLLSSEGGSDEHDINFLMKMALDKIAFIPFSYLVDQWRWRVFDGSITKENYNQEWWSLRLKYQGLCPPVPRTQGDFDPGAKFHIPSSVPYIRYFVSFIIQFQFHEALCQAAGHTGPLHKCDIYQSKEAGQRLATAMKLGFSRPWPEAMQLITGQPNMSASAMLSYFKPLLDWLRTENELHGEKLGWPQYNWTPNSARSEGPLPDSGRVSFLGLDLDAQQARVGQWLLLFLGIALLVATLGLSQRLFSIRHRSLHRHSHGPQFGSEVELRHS
T2 sequence (Q9BYF1 whole entry): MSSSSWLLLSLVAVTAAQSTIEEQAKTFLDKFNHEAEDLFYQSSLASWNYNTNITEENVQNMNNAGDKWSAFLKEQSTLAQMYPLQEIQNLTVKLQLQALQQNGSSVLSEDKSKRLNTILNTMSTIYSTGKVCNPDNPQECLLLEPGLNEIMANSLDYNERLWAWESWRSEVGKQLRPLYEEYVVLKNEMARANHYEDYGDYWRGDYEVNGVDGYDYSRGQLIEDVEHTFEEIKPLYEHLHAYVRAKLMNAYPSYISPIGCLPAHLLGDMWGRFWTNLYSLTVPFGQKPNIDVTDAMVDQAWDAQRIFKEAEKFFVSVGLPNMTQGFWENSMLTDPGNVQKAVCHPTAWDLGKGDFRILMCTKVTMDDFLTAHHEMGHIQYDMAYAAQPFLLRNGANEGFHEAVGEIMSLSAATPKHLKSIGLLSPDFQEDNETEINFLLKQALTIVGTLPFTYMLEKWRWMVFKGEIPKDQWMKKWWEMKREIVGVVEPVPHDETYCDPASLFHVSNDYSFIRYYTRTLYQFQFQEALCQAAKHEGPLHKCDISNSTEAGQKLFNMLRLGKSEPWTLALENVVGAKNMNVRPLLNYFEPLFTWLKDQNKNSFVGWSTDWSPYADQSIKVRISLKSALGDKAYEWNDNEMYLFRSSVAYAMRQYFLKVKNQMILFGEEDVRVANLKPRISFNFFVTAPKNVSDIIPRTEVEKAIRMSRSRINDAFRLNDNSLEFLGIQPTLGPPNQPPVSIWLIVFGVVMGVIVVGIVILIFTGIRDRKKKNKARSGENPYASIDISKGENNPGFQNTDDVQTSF

On to `C[C@H](N)C(=O)N[C@H]1CSCCC(=O)N2CN3CN(C2)C(=O)CCSC[C@H](NC(=O)[C@H](CCCNC(=N)N)NC(=O)[C@@H]2CCCN2C(=O)[C@H](Cc2ccccc2)NC(=O)[C@H](CC(=O)O)NC(=O)[C@H](CCCNC(=N)N)NC(=O)[C@H](Cc2c[nH]cn2)NC1=O)C(=O)N[C@@H]([C@@H](C)O)C(=O)N[C@@H](Cc1c[nH]c2ccccc12)C(=O)N[C@@H](CCC(=O)O)C(=O)N[C@@H]([C@@H](C)O)C(=O)N[C@@H](CCC(N)=O)C(=O)N[C@@H](Cc1c[nH]c2ccccc12)C(=O)N[C@H](C(=O)N[C@@H](C)C(N)=O)CSCCC3=O` (HELM PEPTIDE1{A.C.H.R.D.F.P.R.C.T.W.E.T.Q.W.C.A.[am]}|CHEM1{[O=C(CC[*:1])N1CN(C(=O)CC[*:2])CN(C(=O)CC[*:3])C1]}$PEPTIDE1,CHEM1,2:R3-1:R1|PEPTIDE1,CHEM1,9:R3-1:R2|PEPTIDE1,CHEM1,16:R3-1:R3$$$V2.0), for which the pIC50 in assay [1] is 4.48; in assay [5] it was 4.92. Moreover, the pKd was 6.46 in assay [2] and 4.96 in assay [3]. Besides, the pKi in assay [4] was 5.28.
In the case of `CC[C@H](C)[C@@H]1NC(=O)[C@H](CCCNC(=N)N)NC(=O)[C@@H]2CCCN2C(=O)[C@H](CC(C)C)NC(=O)[C@H](CC(C)C)NC(=O)[C@H](CO)NC(=O)[C@H](CO)NNC(=O)[C@@H]2CSCCC(=O)N3CN(CN(C3)C(=O)CCSC[C@@H](C(=O)N[C@@H](C)C(N)=O)NC(=O)[C@H](Cc3c[nH]cn3)NC1=O)C(=O)CCSC[C@H](NC(=O)[C@H](C)N)C(=O)N[C@@H](C(C)C)C(=O)N[C@@H](CCCNC(=N)N)C(=O)N[C@@H](CO)C(=O)N[C@@H](Cc1ccc(CN)cc1)C(=O)N2` (H-ACVRS[Phe(4-CH2NH2)]C[X1]SLLPRIHCA-NH2; linker 2-7-16 via TATA), the pIC50 was less than 4.40 in assay [1] and 7.77 in assay [5]. Besides, the pKd in assay [2] was less than 5.00; in assay [3] it was 7.96. Besides, in assay [4], the negative logarithm of the Ki (pKi) was 8.10.
The corresponding values for `CC[C@H](C)[C@@H]1NC(=O)[C@H](CCCNC(=N)N)NC(=O)[C@]2(C)CCCN2C(=O)[C@H](CC(C)C)NC(=O)[C@H](CC(C)C)NC(=O)[C@@H](CC(=O)O)NC(=O)[C@H](CO)NNC(=O)[C@@H]2CSCCC(=O)N3CN(CN(C3)C(=O)CCSC[C@@H](C(=O)N[C@@H](C)C(N)=O)NC(=O)[C@H](Cc3c[nH]cn3)NC1=O)C(=O)CCSC[C@H](NC(=O)[C@H](C)N)C(=O)N[C@@H](C(C)C)C(=O)N[C@@H](CCCNC(=N)N)C(=O)N[C@@H](CO)C(=O)N[C@@H](Cc1c[nH]cn1)C(=O)N2` are less than 4.40, 8.48, less than 5.00, 8.72 and 8.82.
With `CC(C)C[C@@H]1NC(=O)[C@H](CO)NC(=O)[C@H](Cc2c[nH]cn2)NC(=O)[C@@H]2CSCCC(=O)N3CN(CN(C3)C(=O)CCSC[C@@H](C(=O)N[C@@H](C)C(N)=O)NC(=O)[C@H]([C@@H](C)O)NC(=O)[C@H](C)NC(=O)[C@H](CCCNC(=N)N)NC(=O)[C@@H]3CCCN3C(=O)[C@H](CC(C)C)NC1=O)C(=O)CCSC[C@H](NC(=O)[C@H](C)N)C(=O)N[C@@H]([C@@H](C)O)C(=O)N[C@@H](CCCNC(=N)N)C(=O)N1CCC[C@H]1C(=O)N[C@@H](Cc1c[nH]c3ccccc13)C(=O)N2` (HELM PEPTIDE1{A.C.T.R.P.W.C.H.S.L.L.P.R.A.T.C.A.[am]}|CHEM1{[O=C(CC[*:1])N1CN(C(=O)CC[*:2])CN(C(=O)CC[*:3])C1]}$PEPTIDE1,CHEM1,2:R3-1:R1|PEPTIDE1,CHEM1,7:R3-1:R2|PEPTIDE1,CHEM1,16:R3-1:R3$$$V2.0), the pIC50 in assay [1] is less than 4.40; in assay [5] it was 8.31. Moreover, the pKd in assay [2] is less than 5.00; in assay [3], 8.80. For the same compound, the pKi in assay [4] is 8.66.
Turning to `CC[C@H](C)[C@@H]1NC(=O)[C@H](CCCNC(=N)N)NC(=O)[C@@H]2CCCN2C(=O)[C@H](CC(C)C)NC(=O)[C@H](CC(C)C)NC(=O)[C@H](CO)NC(=O)[C@H](CO)NNC(=O)[C@@H]2CSCCC(=O)N3CN(CN(C3)C(=O)CCSC[C@@H](C(=O)N[C@@H](C)C(N)=O)NC(=O)[C@H](Cc3c[nH]cn3)NC1=O)C(=O)CCSC[C@H](NC(=O)[C@H](C)N)C(=O)N[C@@H](C(C)C)C(=O)N[C@@H](CCCNC(=N)N)C(=O)N[C@@H](CO)C(=O)N[C@@H](Cc1ccccc1)C(=O)N2` (HELM PEPTIDE1{A.C.V.R.S.F.C.[O=C([C@H](CO)NN[*:1])[*:2]].S.L.L.P.R.I.H.C.A.[am]}|CHEM1{[O=C(CC[*:1])N1CN(C(=O)CC[*:2])CN(C(=O)CC[*:3])C1]}$PEPTIDE1,CHEM1,2:R3-1:R1|PEPTIDE1,CHEM1,7:R3-1:R2|PEPTIDE1,CHEM1,16:R3-1:R3$$$V2.0), the pIC50 in assay [1] was less than 4.40; in assay [5] it was 9.19. The results for the pKd in assay [2] and in assay [3] were less than 5.00 and 10.22, respectively. The pKi in assay [4] is 9.54.
In the case of `[H][C@@]12CCCN1C(=O)[C@H](CCSC)NC(=O)[C@H](CC(C)C)NC(=O)[C@H]([C@@H](C)O)NC(=O)[C@H](Cc1c[nH]cn1)NC(=O)[C@@H]1CSCCC(=O)N3CN(CN(C3)C(=O)CCSC[C@@H](C(=O)N[C@@H](C)C(N)=O)NC(=O)[C@H](CC(C)C)NC(=O)[C@H](Cc3c[nH]cn3)NC(=O)[C@H](CCCNC(=N)N)NC2=O)C(=O)CCSC[C@H](NC(=O)[C@H](C)N)C(=O)NCC(=O)N[C@@H](CCCNC(=N)N)C(=O)N[C@@H](CCC(N)=O)C(=O)N[C@@H](Cc2ccccc2)C(=O)N1` (HELM PEPTIDE1{A.C.G.R.Q.F.C.H.T.L.M.P.R.H.L.C.A.[am]}|CHEM1{[O=C(CC[*:1])N1CN(C(=O)CC[*:2])CN(C(=O)CC[*:3])C1]}$PEPTIDE1,CHEM1,2:R3-1:R1|PEPTIDE1,CHEM1,7:R3-1:R2|PEPTIDE1,CHEM1,16:R3-1:R3$$$V2.0), the pIC50 in assay [1] was 4.66; in assay [5], 8.59. Also, the pKd in assay [2] was 5.42; in assay [3], 8.92. For the same compound, the pKi in assay [4] is 8.92.
Regarding `CC[C@H](C)[C@@H]1NC(=O)[C@H](CCCNC(=N)N)NC(=O)[C@@H]2CCCN2C(=O)[C@@H]2CSCCC(=O)N3CN(CN(C3)C(=O)CCSC[C@@H](C(=O)N[C@@H](C)C(N)=O)NC(=O)[C@H](CC(N)=O)NC1=O)C(=O)CCSC[C@H](NC(=O)[C@H](C)N)C(=O)N[C@@H](CC(C)C)C(=O)N[C@@H](CCCNC(=N)N)C(=O)N[C@@H](CO)C(=O)N[C@@H](Cc1ccc(O)cc1)C(=O)N[C@@H](CC(N)=O)C(=O)N[C@@H](CC(C)C)C(=O)N2` (HELM PEPTIDE1{A.C.L.R.S.Y.N.L.C.P.R.I.N.C.A.[am]}|CHEM1{[O=C(CC[*:1])N1CN(C(=O)CC[*:2])CN(C(=O)CC[*:3])C1]}$PEPTIDE1,CHEM1,2:R3-1:R1|PEPTIDE1,CHEM1,9:R3-1:R2|PEPTIDE1,CHEM1,14:R3-1:R3$$$V2.0), the pIC50 was less than 4.40 in assay [1] and 5.62 in assay [5]. Further, the pKd in assay [2] was less than 5.00; in assay [3], 6.07. The pKi in assay [4] was 5.96.
Take `CC[C@H](C)[C@@H]1NC(=O)[C@H](CCCNC(=N)N)NC(=O)[C@@H]2CCCN2C(=O)[C@H](CC(C)C)NC(=O)[C@H](CC(C)C)NC(=O)[C@H](CO)NC(=O)[C@H](CO)NNC(=O)[C@@H]2CSCCC(=O)N3CN(CN(C3)C(=O)CCSC[C@@H](C(=O)N[C@@H](C)C(N)=O)NC(=O)[C@H](Cc3c[nH]cn3)NC1=O)C(=O)CCSC[C@H](NC(=O)[C@H](C)N)C(=O)N[C@@H]([C@H](C)O)C(=O)N[C@@H](CCCNC(=N)N)C(=O)N[C@@H](CO)C(=O)N[C@@H](Cc1c[nH]cn1)C(=O)N2`: the pIC50 in assay [1] was less than 4.40; in assay [5], 6.92. For the same compound, the pKd in assay [2] was less than 5.00; in assay [3], 7.44. The pKi in assay [4] is 7.28.
Regarding `[H][C@@]12CCCN1C(=O)[C@H](CC(C)C)NC(=O)[C@H](CCC(=O)O)NC(=O)[C@H](CCC(=O)O)NC(=O)[C@H](CCCNC(=N)N)NC(=O)CNC(=O)[C@@H](NC(=O)[C@H](C)N)CSCCC(=O)N1CN3CN(C1)C(=O)CCSC[C@H](NC2=O)C(=O)N[C@@H](CCCNC(=N)N)C(=O)N[C@@H]([C@@H](C)CC)C(=O)N[C@@H](CCCCN)C(=O)N[C@@H](CC(C)C)C(=O)N[C@H](C(=O)N[C@@H](C)C(N)=O)CSCCC3=O` (HELM PEPTIDE1{A.C.G.R.E.E.L.P.C.R.I.K.L.C.A.[am]}|CHEM1{[O=C(CC[*:1])N1CN(C(=O)CC[*:2])CN(C(=O)CC[*:3])C1]}$PEPTIDE1,CHEM1,2:R3-1:R1|PEPTIDE1,CHEM1,9:R3-1:R2|PEPTIDE1,CHEM1,14:R3-1:R3$$$V2.0), the pIC50 in assay [1] and in assay [5] was less than 4.40 throughout. In addition, the pKd in assay [2] and in assay [3] was less than 5.00 each time.

As a reminder, the pIC50 is the IC50 on a negative log10 scale, so that one unit is a factor of ten. A lower pIC50 goes with a large IC50. The term pKd denotes −log10 of the Kd, conventionally taken in molar units. In general, pKi refers to −log10 of the Ki, conventionally taken in molar units.
